The array DNA melting data of Ke et al. (doi:10.1101/2024.01.08.574731)

Assays:
[1] = melting temperature; fluorescence melt of hairpins on a sequencing array, two-state fit, raised by 9.35 °C to match UV melts; conditions: sodium 0.088 M
Outline: (§1)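 With Cy3 and quencher oligos annealed, library hairpins on a sequenced MiSeq flow cell were imaged for Cy3 fluorescence in 50 mM Na-HEPES pH 8.0, 25 mM NaCl, in 2.5 °C steps up to 60 °C. Melting temperature and folding enthalpy were derived from bootstrapped two-state fits of signals normalised to pre-quench Cy3 and to control constructs. Four replicates were combined by inverse variance, with fitted temperatures raised by 9.35 °C to match UV melts.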

[2] = folding enthalpy; higher = less favourable; fluorescence melt of hairpins on a sequencing array, two-state fit; conditions: sodium 0.088 M
Outline: as §1

GAATACCGAAAGGTGTTC (((.(((....))).)))
Tm [1]: 51.2 °C | folding enthalpy [2]: -40.3 kcal/mol

GAATACCGAAAGGTTTTC (((.(((....))).)))
Tm [1]: 39.5 °C | folding enthalpy [2]: -25.7 kcal/mol

GAATACGAAAGTACTTC ((((((....))).)))
Tm [1]: 30.2 °C | folding enthalpy [2]: -17 kcal/mol

GAATACGAAAGTAGCTTC ((((((....)))..)))
Tm [1]: 33.9 °C | folding enthalpy [2]: -16.4 kcal/mol

GAATAGCCGAAAGGCTTC (((..(((....))))))
Tm [1]: 25.5 °C | folding enthalpy [2]: -7.5 kcal/mol

GAATAGCGAAAGCTTTC (((.(((....))))))
Tm [1]: 33.7 °C | folding enthalpy [2]: -11.6 kcal/mol

GAATAGGGAAACCTGTTC (((.(((....))).)))
Tm [1]: 38.2 °C | folding enthalpy [2]: -30.6 kcal/mol

GAATCACGAAAGTGGTTC (((.(((....))).)))
Tm [1]: 53.2 °C | folding enthalpy [2]: -40.3 kcal/mol

GAATCAGGAAACTGACTC ((.((((....)))).))
Tm [1]: 28.7 °C | folding enthalpy [2]: -17.3 kcal/mol

GAATCCCGAAAGGGTTTC (((.(((....))).)))
Tm [1]: 45.6 °C | folding enthalpy [2]: -23.6 kcal/mol

GAATCCGAAAGGAATTC ((((((....))).)))
Tm [1]: 39.7 °C | folding enthalpy [2]: -23.6 kcal/mol

GAATCCGAAAGGACTTC ((((((....))).)))
Tm [1]: 35.8 °C | folding enthalpy [2]: -19.4 kcal/mol

GAATCCGAAAGGATTTC ((((((....))).)))
Tm [1]: 48.6 °C | folding enthalpy [2]: -13.8 kcal/mol

GAATCCGGAAACAGATTC (((((.(....).)))))
Tm [1]: 31.3 °C | folding enthalpy [2]: -19.5 kcal/mol

GAATCCGGAAACGAATTC ((((.((....)).))))
Tm [1]: 34.1 °C | folding enthalpy [2]: -21.1 kcal/mol

GAATCGCGAAAGCGGTTC (((.(((....))).)))
Tm [1]: 61.7 °C | folding enthalpy [2]: -30.3 kcal/mol

GAATCGGGAAACCAATTC ((((.((....)).))))
Tm [1]: 28.4 °C | folding enthalpy [2]: -16.3 kcal/mol

GAATCGGGAAACCGGTTC (((.(((....))).)))
Tm [1]: 50.2 °C | folding enthalpy [2]: -35.8 kcal/mol

GAATCGGGAAACTGATTC (((((.(....).)))))
Tm [1]: 45.5 °C | folding enthalpy [2]: -38.9 kcal/mol

GAATCTGAAAAGATTC ((((((....))))))
Tm [1]: 49.8 °C | folding enthalpy [2]: -36.8 kcal/mol

GAATCTGGAAACAGATTC (((((((....)))))))
Tm [1]: 55.6 °C | folding enthalpy [2]: -49.8 kcal/mol

GAATGAGGAAACTCATTC (((((((....)))))))
Tm [1]: 52.8 °C | folding enthalpy [2]: -37.3 kcal/mol

GAATGCGAAAGCACTTC ((((((....))).)))
Tm [1]: 40.9 °C | folding enthalpy [2]: -16.2 kcal/mol
